Most compounds without a hit are left out; they make up all but 1.7% or so of the library.
T cell modulator: T cell immune modulators affecting CD8 T cell-vesicle binding. 2C CD8+ T cell-vesicle binding, flow cytometry; stronger effect = lower value. response (vesicle binding), % at 7 µM. 330,000 compounds, 0.068% hits;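 active means response, share of CD8 T cells binding vesicles, and their 90th percentile fluorescence all below set limits, cut at about 80% in these data, passing the limit was not always enough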;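 further: values below 100% mean blocked vesicle binding to the CD8+ T cells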
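System: murine 2C transgenic CD8+ T lymphocytes; also added: QL9-loaded Drosophila micro-vesicles; times: binding 1.5 h at 37 °C; measured by: flow cytometry, PE anti-B7-1 (FL2) versus Alexa647 anti-CD8 (FL8), PFA-fixed; control set: Peptide-free naked vesicles (low) and QL9 vesicles with 0.7% DMSO vehicle (high)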
HTR2A ag: mouse HTR2A agonism via beta-arrestin recruitment; P35363; CHO-K1 mHTR2A beta-arrestin complementation, luminescence; percent of 30 µM serotonin response; activation, % at 7.6 µM; 360,000 compounds, 0.66% hits; AID 624169;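 active means activation above a run cutoff, the mean activation of all tested compounds plus 3 SD, cut at about 14% in these data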;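 further: 0% = plate median of compound wells and 100% = 30 µM serotonin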
PP1 counter: blocks human PP1-alpha phosphatase, a PP5 counter-screen; P62136; purified PP1alpha, OMFP fluorescence; inhibition, % at 6.7 µM; 320,000 compounds, 0.9% hits;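 active means inhibition above the mean inhibition of all tested compounds plus 3 SD, computed separately for each screening campaign, cut at about 15% in these data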
PP5 primary: inhibitors of human protein phosphatase 5 (PP5) | inhibition, % at 6.7 µM | AID 1987 | 320,000 compounds, 0.18% hits | P53041 | purified PP5c, OMFP substrate fluorescence;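 active means inhibition above the campaign's mean inhibition across all tested compounds plus 3 SD, cut at about 9.5% in these data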;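 further: 0% = DMSO only and 100% = 100 µM cantharidin control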
Target sequence (P53041 whole entry, looked up): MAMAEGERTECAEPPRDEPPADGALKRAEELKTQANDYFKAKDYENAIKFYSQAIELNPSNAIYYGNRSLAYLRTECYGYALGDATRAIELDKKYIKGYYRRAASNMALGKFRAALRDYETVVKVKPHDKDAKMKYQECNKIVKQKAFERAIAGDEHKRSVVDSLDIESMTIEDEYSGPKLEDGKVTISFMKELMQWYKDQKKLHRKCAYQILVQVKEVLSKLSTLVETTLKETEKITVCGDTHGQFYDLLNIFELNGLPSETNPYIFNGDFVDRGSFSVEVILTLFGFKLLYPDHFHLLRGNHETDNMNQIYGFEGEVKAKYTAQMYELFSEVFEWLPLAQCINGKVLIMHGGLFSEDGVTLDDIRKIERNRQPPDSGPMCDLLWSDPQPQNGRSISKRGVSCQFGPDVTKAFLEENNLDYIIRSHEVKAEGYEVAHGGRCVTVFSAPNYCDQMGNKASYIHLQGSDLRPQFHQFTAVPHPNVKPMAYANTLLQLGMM
GASC-1 inh: human JMJD2C demethylase inhibition; Q9H3R0; GST-JMJD2C(1-420) H3K9me3 demethylation, DELFIA europium; inhibition, % at 2.35 µM; 330,000 compounds, 0.069% hits; AID 2099;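 active means more than half of a compound's replicate wells show inhibition beyond 50%, single wells judged on their own value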;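 further: signal counts dimethyl H3K9 product captured on neutravidin plate; 0% = median of DMSO wells and 100% = 0.3 times that DMSO median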
* hit, by the source's call; . = no result shown.

SMILES | T cell modulator | HTR2A ag | PP1 counter | PP5 primary | GASC-1 inh
CC(=O)Nc1ccc(S(=O)(=O)N(C)CC(=O)Nc2ccccc2N2CCOCC2)cc1 | 276.5 | 9.1 | -0.9 | -1.0 | -12.5
Cc1cc(=O)[nH]c(N/N=C/c2c(O)n(-c3ccccc3)c(=O)c3ccccc23)n1 | 156.4 | 1.9 | 17.3* | 1.2 | -14.7
O=C(Cc1ccccc1)NC(=S)Nc1ccc(OC(F)F)cc1 | 132.0 | -4.4 | 7.6 | 6.7 | 2.6
CCOc1ccc(NC(=O)CSc2nnc(C)n2CC)cc1 | 203.2 | 10.4 | -3.2 | 1.4 | -2.3
CCCn1c(O)c2ccc(C(=O)N=NC(=O)c3cccnc3)cc2c1O | 651.5 | 20.8* | -7.6 | -1.9 | -3.9
O=C(/C=C/c1ccccc1O)c1ccc(Cl)cc1 | 325.4 | 1.4 | 16.6* | 0.4 | 3.2
Cc1ccc(CNC(=O)/C=C/[C@H]2O[C@@H](n3cc(C)c(=O)[nH]c3=O)C[C@@H]2O)o1 | . | -2.5 | . | . | .
COC(=O)c1ccc(C2C(C(=O)c3ccc(C)o3)=C(O)C(=O)N2c2cc(C)on2)cc1 (configuration not stated) | 314.5 | 2.3 | 16.4* | 0.9 | 4.4
CC(=O)c1cccc(OC(=O)C2=CC=CN3CCS(=O)(=O)N=C23)c1 | 418.3 | -4.0 | 2.7 | 0.5 | -33.3
Cc1ccccc1N1CCN(CCN2C(=O)CC(=C3c4ccccc4-c4ccccc43)C2=O)CC1 | 348.0 | -3.1 | 12.8 | 4.2 | 0.9
CN(Cc1ccccc1)C(=O)c1[nH]cnc1C(=O)N[C@@H](Cc1ccccc1)C(=O)OCc1ccccc1 | 380.3 | 22.6* | 5.0 | 8.4 | 15.6
Cn1c(CNC(=O)CNC(=O)c2ccc(F)cc2)cc(=O)n(C)c1=O | 0.0* | -0.6 | -1.9 | 0.1 | -18.7
CCCCNC(=O)C1(C)CCCCN1C(=O)c1cncc(Br)c1 (configuration not stated) | . | -1.7 | . | . | .
COc1ccc(OC)c(Nc2nc(N)nc(-c3cc4ccccc4o3)n2)c1 | 210.8 | 2.0 | 15.7* | 0.3 | 7.2
O=C(NNC(=S)NC(=O)c1ccco1)c1ccc(F)cc1 | 49.6* | 0.4 | -2.7 | 0.6 | 0.8
CCc1ccc(NC(=O)CCN2C(=O)c3cccnc3C2=O)cc1 | 193.4 | 0.9 | 1.0 | -1.0 | -12.3
COc1ccc(/C=N/OCC(=O)Nc2ccc3c(c2)OCO3)c(OC)c1 | 187.6 | -3.3 | -2.4 | 1.8 | -28.0
Cc1ccc2nc(-c3cccc(-c4cccc(Cl)c4)c3)c(NCc3ccccc3)n2c1 | 154.0 | -5.5 | 15.8* | 5.4 | -0.7
COc1ccc(Nc2c(-c3cc4ccccc4o3)nc3nc(C)cc(C)n23)cc1 | . | -1.0 | . | . | .
C=CCn1c(SCC(=O)NC(=O)c2cccc([N+](=O)[O-])c2)nnc1-c1ccccc1F | 247.9 | 2.4 | -2.1 | 0.7 | 4.5
N#CC1(NC(=O)COC(=O)c2ccc(-c3ccc(O)cc3)cc2)CCCCC1 | 379.7 | -8.5 | 16.1* | 2.3 | -0.5
COc1ccc([N+](=O)[O-])cc1NC(=O)CCS(=O)(=O)c1ccc(Br)cc1 | 262.6 | 3.2 | 17.1* | 5.5 | 3.1
CC1=C(C(=O)N(C)C)CC(CC(=O)NC2CCCC2)C(=O)N1CCCN1CCCC1=O (configuration not stated) | . | 2.6 | . | . | .
CCN(CC)CCNC(=O)c1ccc(NC(=O)c2ccc(C(=O)c3ccccc3)cc2)cc1 | 75.6* | -6.3 | -7.8 | 1.4 | -7.5
COc1ccccc1C(=O)Nc1ccc(-c2nnn(CC(=O)NCc3ccco3)n2)cc1 | 294.0 | 3.6 | 15.8* | -1.1 | -3.7
O=C(O)C1=NN(c2ccccc2)C(=O)CC1 | 229.9 | -0.1 | 10.2 | 3.0 | 8.2
CC1CCCC(C)N1C(=O)COC(=O)c1ccc(Br)o1 (configuration not stated) | 403.9 | 11.6 | . | . | 3.0
COc1ccc(C(=O)C2CCCN(Cc3ccc4c(c3)OCCO4)C2)cc1F (configuration not stated) | 277.6 | 9.8 | -2.1 | -0.9 | -3.3
O=C(/C=C/c1cccs1)NNC(=O)c1ccccc1 | 30.6* | 10.1 | 3.5 | -0.1 | 6.3
OCCN1CCN(C2Cc3cc(Cl)ccc3Sc3ccc(Cl)cc32)CC1 (configuration not stated) (tested in a mixture with another compound) | 218.9 | -9.8 | 15.3* | 4.4 | 11.7
